Laboratory results from ChEMBL document CHEMBL4354861, “Re-Evaluating the Mechanism of Action of α,β-Unsaturated Carbonyl DUB Inhibitors b-AP15 and VLX1570: A Paradigmatic Example of Unspecific Protein Cross-linking with Michael Acceptor Motif-Containing Drugs” (J Med Chem, 2020).
Calls of active or inactive are those of the source. The calls are words filed in the database; no cut-off is given here.

How the values were obtained:
[1] = target: Ubiquitin carboxyl-terminal hydrolase 14 (Homo sapiens) (UniProt P54578); experiment: Inhibition of USP14 in human HeLa crude cell extracts assessed as induction of formation of high molecular weight complexes with USP14 at 10 uM incubated for 2 hrs by immunoblot analysis; type: cell-free
[2] = target: T1, Ubiquitin carboxyl-terminal hydrolase isozyme L5 (Homo sapiens) (UniProt Q9Y5K5); experiment: Inhibition of UCH-37 in intact human HeLa cells assessed as induction of formation of high molecular weight complexes with USP14 at 10 uM incubated for 2 hrs in presence of dithiothreitol by immunoblot analysis; type: cell-based
T1 sequence (whole entry): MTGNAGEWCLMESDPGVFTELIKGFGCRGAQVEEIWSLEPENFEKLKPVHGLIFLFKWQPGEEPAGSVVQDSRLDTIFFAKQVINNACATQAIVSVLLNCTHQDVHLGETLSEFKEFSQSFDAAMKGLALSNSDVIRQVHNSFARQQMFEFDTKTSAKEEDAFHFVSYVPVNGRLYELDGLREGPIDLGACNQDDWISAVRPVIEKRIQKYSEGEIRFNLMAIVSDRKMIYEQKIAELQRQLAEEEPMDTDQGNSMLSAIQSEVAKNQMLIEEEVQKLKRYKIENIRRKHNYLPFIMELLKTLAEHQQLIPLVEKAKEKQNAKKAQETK
Procedure, shortened: (§1)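 Intact HeLa cells (DMEM, 10% FBS, about 80% confluent) treated 2 h with vehicle or 10 μM compound, with or without 10 mM DTT or 10 mM GSH. Cells washed in cold PBS and lysed in RIPA with protease and phosphatase inhibitors. High-MW species detected by SDS-PAGE immunoblot; shorter exposures served as loading control.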

[3] = system: HeLa; experiment: Inhibition of deubiquitinase in human HeLa cell extracts assessed as increase in high molecular weight protein complexes at 10 uM incubated for 2 hrs by SDS-PAGE and Coomassie Blue staining based method; type: cell-free
[4] = target: Ubiquitin carboxyl-terminal hydrolase 14 (Homo sapiens) (UniProt P54578); experiment: Inhibition of USP14 in intact human HeLa cells assessed as induction of formation of high molecular weight complexes with USP14 at 10 uM incubated for 2 hrs by immunoblot analysis; type: cell-based; procedure, shortened: as §1
[5] = target: Anamorsin (Homo sapiens) (UniProt Q6FI81); experiment: Inhibition of CIAPIN1 in human KMS11 cells assessed as […] depletion of stable CIAPIN1 levels at 1 to 10 uM incubated for 6 hrs by immunoblot analysis; type: cell-based
[6] = target: Ubiquitin thioesterase OTUB1 (Homo sapiens) (UniProt Q96FW1); experiment: Inhibition of recombinant human His6-Otubain-1 assessed as reduction in cleavage of luminescent substrate Ub-AML at 100 uM
Procedure, shortened: (§2)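 Purified recombinant DUBs assayed with Ub-AML as luminescent substrate, using the Glo reagent protocol and read on a microplate luminometer.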

[7] = target: Ubiquitin carboxyl-terminal hydrolase 14 (Homo sapiens) (UniProt P54578); experiment: Inhibition of USP14 in intact human HeLa cells assessed as induction of formation of high molecular weight complexes with USP14 at 10 uM in presence of dithiothreitol incubated for 2 hrs by immunoblot analysis; type: cell-based; procedure, shortened: as §1
[8] = system: HeLa; experiment: Inhibition of deubiquitinase in human HeLa cell extracts assessed as increase in high molecular weight protein complexes at 10 uM incubated for 2 hrs in presence of DTT by SDS-PAGE and Coomassie Blue staining based method; type: cell-free
[9] = system: HeLa; experiment: Inhibition of deubiquitinase in human HeLa cell extracts assessed as decrease in global DUB activity at 10 uM using luminescent substrate Ub-AML; type: cell-free
Procedure, shortened: (§3)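 HeLa crude extracts used as the DUB source, prepared as for the ABP assays. Global DUB activity read by luminescence with Ub-AML substrate, using the Glo reagent protocol.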

[10] = system: KMS-11; experiment: Cytotoxicity in human KMS11 cells assessed as reduction in cell viability at 1 to 10 uM incubated for 16 hrs in presence of GSH by Alamar blue assay; type: functional, cell-based
Procedure, shortened: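 KMS11 seeded at 80,000/well, treated with 1 or 10 µM compound with or without 1 mM GSH for 16 h, 6 biological replicates. Alamar blue fluorescence read at 560/590 nm, normalised to DMSO control.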

[11] = target: T1, Ubiquitin carboxyl-terminal hydrolase isozyme L5 (Homo sapiens); experiment: Inhibition of UCH-37 in human HeLa crude cell extracts assessed as induction of formation of high molecular weight complexes with […] at 10 uM incubated for 2 hrs in presence of glutathione by immunoblot analysis; type: cell-free
[12] = target: Ubiquitin carboxyl-terminal hydrolase 14 (Homo sapiens) (UniProt P54578); experiment: Inhibition of USP14 in human HeLa crude cell extracts assessed as induction of formation of high molecular weight complexes with USP14 at 10 uM incubated for 2 hrs in presence of glutathione by immunoblot analysis; type: cell-free
[13] = target: T1, Ubiquitin carboxyl-terminal hydrolase isozyme L5 (Homo sapiens); experiment: Inhibition of UCH-37 in intact human HeLa cells assessed as induction of formation of high molecular weight complexes with USP14 at 10 uM incubated for 2 hrs by immunoblot analysis; type: cell-based; procedure, shortened: as §1
[14] = target: Anamorsin (Homo sapiens) (UniProt Q6FI81); experiment: Inhibition of CIAPIN1 in human KMS11 cells assessed as induction of high molecular weight complex formation at 1 to 10 uM incubated for 6 hrs by immunoblot analysis; type: cell-based
[15] = target: Ubiquitin carboxyl-terminal hydrolase BAP1 (Homo sapiens) (UniProt Q92560); experiment: Inhibition of His6-tagged recombinant human BAP1 assessed as reduction in cleavage of luminescent substrate Ub-AML at 100 uM; procedure, shortened: as §2
[16] = target: Ubiquitin carboxyl-terminal hydrolase 2 (Homo sapiens) (UniProt O75604); experiment: Inhibition of N-terminal His6-tagged […] recombinant human USP2 catalytic domain assessed as reduction in cleavage of luminescent substrate Ub-AML at 100 uM; procedure, shortened: as §2
[17] = system: HeLa; experiment: Inhibition of deubiquitinase in human HeLa cell extracts assessed as increase in high molecular weight protein complexes at 10 uM incubated for 2 hrs in presence of GSH by SDS-PAGE and Coomassie Blue staining based method; type: cell-free
[18] = target: Tumor necrosis factor alpha-induced protein 3 (Homo sapiens) (UniProt P21580); experiment: Inhibition of A20 catalytic domain (unknown origin) assessed as reduction in cleavage of luminescent substrate Ub-AML at 100 uM; procedure, shortened: as §2
[19] = target: T1, Ubiquitin carboxyl-terminal hydrolase isozyme L5 (Homo sapiens); experiment: Inhibition of UCH-37 in intact human HeLa cells assessed as induction of formation of high molecular weight complexes with USP14 at 10 uM incubated for 2 hrs in presence of glutathione by immunoblot analysis; type: cell-based; procedure, shortened: as §1
[20] = target: T1, Ubiquitin carboxyl-terminal hydrolase isozyme L5 (Homo sapiens); experiment: Inhibition of UCH-37 in human HeLa crude cell extracts assessed as induction of formation of high molecular weight complexes with […] at 10 uM incubated for 2 hrs by immunoblot analysis; type: cell-free
[21] = system: HeLa; experiment: Inhibition of deubiquitinase in human HeLa cell extracts assessed as decrease in global DUB activity at 50 uM using luminescent substrate Ub-AML; type: cell-free; procedure, shortened: as §3
[22] = target: Ubiquitin carboxyl-terminal hydrolase isozyme L3 (Homo sapiens) (UniProt P15374); experiment: Inhibition of human recombinant UCHL3 assessed as reduction in cleavage of luminescent substrate Ub-AML at 100 uM; procedure, shortened: as §2
Chain of Ubiquitin carboxyl-terminal hydrolase isozyme L3 (Homo sapiens) (P15374 whole entry): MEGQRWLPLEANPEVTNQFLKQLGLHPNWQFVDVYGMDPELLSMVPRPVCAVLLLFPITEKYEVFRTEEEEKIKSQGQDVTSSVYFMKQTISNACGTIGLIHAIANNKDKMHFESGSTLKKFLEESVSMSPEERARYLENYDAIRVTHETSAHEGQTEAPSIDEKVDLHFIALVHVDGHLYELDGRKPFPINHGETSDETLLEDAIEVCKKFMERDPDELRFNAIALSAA

Chain of Ubiquitin carboxyl-terminal hydrolase 14 (Homo sapiens) (P54578 whole entry): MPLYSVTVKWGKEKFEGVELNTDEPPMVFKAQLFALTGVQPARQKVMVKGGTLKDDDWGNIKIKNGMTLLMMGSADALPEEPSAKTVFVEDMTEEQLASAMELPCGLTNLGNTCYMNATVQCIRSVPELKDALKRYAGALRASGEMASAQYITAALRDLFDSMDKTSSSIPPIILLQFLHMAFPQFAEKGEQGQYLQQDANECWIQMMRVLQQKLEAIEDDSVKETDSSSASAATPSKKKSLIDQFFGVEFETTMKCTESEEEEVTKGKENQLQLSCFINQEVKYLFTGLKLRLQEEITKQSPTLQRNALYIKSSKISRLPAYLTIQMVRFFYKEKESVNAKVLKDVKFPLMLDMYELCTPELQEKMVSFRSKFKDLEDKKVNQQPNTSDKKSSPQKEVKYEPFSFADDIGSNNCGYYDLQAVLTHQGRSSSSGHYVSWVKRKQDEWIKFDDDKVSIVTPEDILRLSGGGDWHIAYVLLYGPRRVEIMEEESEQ
Chain of Anamorsin (Homo sapiens) (Q6FI81 whole entry): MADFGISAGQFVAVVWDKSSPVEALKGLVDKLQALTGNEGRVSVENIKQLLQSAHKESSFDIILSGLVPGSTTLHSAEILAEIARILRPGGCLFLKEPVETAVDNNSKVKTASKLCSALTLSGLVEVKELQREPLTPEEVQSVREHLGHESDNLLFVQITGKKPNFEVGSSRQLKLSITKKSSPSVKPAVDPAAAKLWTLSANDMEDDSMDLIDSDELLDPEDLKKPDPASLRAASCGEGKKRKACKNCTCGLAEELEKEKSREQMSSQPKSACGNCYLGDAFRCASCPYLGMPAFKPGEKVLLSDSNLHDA
Chain of Tumor necrosis factor alpha-induced protein 3 (Homo sapiens) (P21580 whole entry, the tested form may be a part): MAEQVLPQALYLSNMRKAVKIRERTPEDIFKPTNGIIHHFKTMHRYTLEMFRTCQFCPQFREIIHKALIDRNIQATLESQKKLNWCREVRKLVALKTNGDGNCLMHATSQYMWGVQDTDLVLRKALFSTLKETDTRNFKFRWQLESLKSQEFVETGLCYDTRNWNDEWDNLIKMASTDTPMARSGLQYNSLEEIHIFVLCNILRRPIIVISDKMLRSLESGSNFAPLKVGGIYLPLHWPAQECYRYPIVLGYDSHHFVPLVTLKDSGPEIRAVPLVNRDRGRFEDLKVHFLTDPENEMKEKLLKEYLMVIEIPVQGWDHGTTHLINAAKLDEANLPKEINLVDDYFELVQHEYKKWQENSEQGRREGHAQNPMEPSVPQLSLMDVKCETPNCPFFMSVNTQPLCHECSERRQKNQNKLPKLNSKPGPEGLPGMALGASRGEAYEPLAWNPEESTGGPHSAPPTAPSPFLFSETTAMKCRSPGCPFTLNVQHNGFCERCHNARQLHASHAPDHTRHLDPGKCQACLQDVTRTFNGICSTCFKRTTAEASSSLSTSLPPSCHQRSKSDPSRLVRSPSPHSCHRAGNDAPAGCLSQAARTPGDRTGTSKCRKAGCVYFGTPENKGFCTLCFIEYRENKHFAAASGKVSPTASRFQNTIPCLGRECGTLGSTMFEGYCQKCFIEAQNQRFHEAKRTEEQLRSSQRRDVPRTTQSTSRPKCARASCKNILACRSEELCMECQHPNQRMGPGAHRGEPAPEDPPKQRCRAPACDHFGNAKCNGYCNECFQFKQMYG
Chain of Ubiquitin carboxyl-terminal hydrolase BAP1 (Homo sapiens) (Q92560 whole entry, the tested form may be a part): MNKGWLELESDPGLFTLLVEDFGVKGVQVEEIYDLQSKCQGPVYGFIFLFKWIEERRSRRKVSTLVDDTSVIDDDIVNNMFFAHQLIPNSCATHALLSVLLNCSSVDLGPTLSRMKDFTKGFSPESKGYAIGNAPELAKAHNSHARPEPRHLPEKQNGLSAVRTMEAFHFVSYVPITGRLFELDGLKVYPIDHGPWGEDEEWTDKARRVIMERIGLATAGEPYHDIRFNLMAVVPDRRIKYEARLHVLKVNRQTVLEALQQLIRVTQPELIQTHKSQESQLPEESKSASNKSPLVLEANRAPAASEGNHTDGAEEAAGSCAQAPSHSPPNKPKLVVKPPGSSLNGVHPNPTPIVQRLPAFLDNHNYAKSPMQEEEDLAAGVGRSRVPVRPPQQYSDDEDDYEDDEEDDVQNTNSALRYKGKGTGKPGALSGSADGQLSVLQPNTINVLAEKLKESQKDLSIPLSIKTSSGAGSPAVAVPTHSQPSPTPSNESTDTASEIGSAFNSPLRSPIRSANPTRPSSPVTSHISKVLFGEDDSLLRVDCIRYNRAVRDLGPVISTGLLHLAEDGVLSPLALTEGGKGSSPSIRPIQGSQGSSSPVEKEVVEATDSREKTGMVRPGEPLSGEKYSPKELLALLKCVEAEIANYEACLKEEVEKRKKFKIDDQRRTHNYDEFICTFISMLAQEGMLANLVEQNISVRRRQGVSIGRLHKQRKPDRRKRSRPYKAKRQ
Chain of Ubiquitin carboxyl-terminal hydrolase 2 (Homo sapiens) (O75604 whole entry, the tested form may be a part): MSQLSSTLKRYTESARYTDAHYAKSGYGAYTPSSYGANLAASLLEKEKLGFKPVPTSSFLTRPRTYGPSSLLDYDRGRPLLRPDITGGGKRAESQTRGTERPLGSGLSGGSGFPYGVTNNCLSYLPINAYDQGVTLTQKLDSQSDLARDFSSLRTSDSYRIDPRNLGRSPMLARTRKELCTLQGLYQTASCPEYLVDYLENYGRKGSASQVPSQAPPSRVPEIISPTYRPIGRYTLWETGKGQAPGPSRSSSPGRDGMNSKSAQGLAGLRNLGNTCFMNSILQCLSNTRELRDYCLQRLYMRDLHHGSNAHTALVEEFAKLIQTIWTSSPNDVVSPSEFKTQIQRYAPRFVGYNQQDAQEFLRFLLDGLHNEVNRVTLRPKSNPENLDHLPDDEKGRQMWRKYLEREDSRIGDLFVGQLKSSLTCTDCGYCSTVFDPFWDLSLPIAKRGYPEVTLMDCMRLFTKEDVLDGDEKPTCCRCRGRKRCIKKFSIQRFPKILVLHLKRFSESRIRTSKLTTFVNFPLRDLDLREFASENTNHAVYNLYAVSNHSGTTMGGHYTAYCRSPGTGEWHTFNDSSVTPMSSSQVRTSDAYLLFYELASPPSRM
Chain of Ubiquitin thioesterase OTUB1 (Homo sapiens) (Q96FW1 whole entry): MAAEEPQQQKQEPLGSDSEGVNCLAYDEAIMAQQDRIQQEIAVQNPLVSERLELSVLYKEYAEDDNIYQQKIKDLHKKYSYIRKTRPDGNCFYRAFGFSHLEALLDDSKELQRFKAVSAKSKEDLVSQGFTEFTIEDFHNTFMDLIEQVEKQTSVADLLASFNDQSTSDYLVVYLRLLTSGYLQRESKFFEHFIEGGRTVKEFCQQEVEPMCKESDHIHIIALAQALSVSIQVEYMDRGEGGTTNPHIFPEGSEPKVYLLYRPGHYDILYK

With `C=CC(=O)N1C/C(=C\c2ccc([N+](=O)[O-])cc2)C(=O)/C(=C/c2ccc([N+](=O)[O-])cc2)C1` the inhibition [1] was “Active”, the inhibition [2] was “inactive” and the inhibition [3] was “Active”. For the same compound, the inhibition [4] was “Active”, the inhibition [5] was “Active” and the inhibition [6] was “Active”. The inhibition [7] was “inactive”, the inhibition [8] was “inactive” and the inhibition [9] was “Active”. For the same compound, the Activity [10] was “inactive”, the inhibition [11] was “inactive” and the inhibition [12] was “inactive”. The inhibition [13] was “Active”, the inhibition [14] was “Active” and the inhibition [15] was “Active”. For the same compound, the inhibition [16] was “Active”, the inhibition [17] was “inactive” and the inhibition [18] was “Active”. For the same compound, the inhibition [19] was “inactive”, the inhibition [20] was “Active” and the inhibition [21] was “Active”. For the same compound, the inhibition [22] was “Active”.
